Values after ≈ are worked out from the molar mass of the structure shown.
How the values were obtained:
[1] = Growth inhibition of Staphylococcus aureus USA300
Escherichia coli CFT073 = assay: Inhibition of LspA in wild type Escherichia coli CFT073 assessed as inhibition of bacterial growth
Outline: (§1)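 Read-out is the minimum inhibitory concentration, reported in µM.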

Escherichia coli = assay: Inhibition of LspA in Escherichia coli CFT073imp4213 harboring outer membrane-permeable mutant assessed as inhibition of bacterial growth; outline: as §1
[2] = Lipophilicity, logD of the compound at pH 7.4; settings: buffer, pH 7.4, logD

Compound	MIC [1] [µM]	MIC (Escherichia coli CFT073) [µM]	MIC (Escherichia coli) [µM]	logD [2]
CCCCCCCCCC[C@H]1OC(=O)CNC(=O)[C@H]([C@H](C)O)NC(=O)[C@H](CO)NC(=O)[C@H]([C@H](C)CC)NC(=O)[C@H](CC(C)C)N(C)C(=O)[C@@H]1C	25 (≈ 17.8 µg/mL)	5.4 (≈ 3.84 µg/mL)	0.016 (≈ 0.0114 µg/mL)	
CCCCCC[C@H]1OC(=O)CNC(=O)[C@H]([C@H](C)O)NC(=O)[C@H](CN)NC(=O)[C@H](C2CCCCC2)NC(=O)[C@H](CC)N(C)C(=O)[C@@H]1C	> 100	8.8 (≈ 5.74 µg/mL)	0.14 (≈ 0.0914 µg/mL)	
CCCCCC[C@H]1OC(=O)CNC(=O)[C@H]([C@H](C)O)NC(=O)[C@H](CN)NC(=O)[C@H]([C@@H](C)O)NC(=O)[C@H](CC(C)C)N(C)C(=O)[C@@H]1C	> 100	> 100	50 (≈ 32.1 µg/mL)	
CCCCCC[C@H]1OC[C@@H](C)NC(=O)[C@H](CN(C)CCCN)NC(=O)[C@H](CN)NC(=O)[C@H](C2CCCCCC2)NC(=O)[C@H](CCC)N(C)C(=O)[C@@H]1C	100 (≈ 73.7 µg/mL)	8.8 (≈ 6.49 µg/mL)	0.39 (≈ 0.287 µg/mL)	1.8
CCCCCC[C@H]1OC(=O)CNC(=O)[C@H]([C@H](C)O)NC(=O)[C@H](CN)NC(=O)[C@H]([C@@H](C)OC)NC(=O)[C@H](CC(C)C)N(C)C(=O)[C@@H]1C	> 100	> 100	7.7 (≈ 5.06 µg/mL)	
CCCCCC[C@H]1OC(=O)CNC(=O)[C@H]([C@H](C)O)NC(=O)[C@H](CN)NC(=O)[C@H](CCC(N)=O)NC(=O)[C@H](CC(C)C)N(C)C(=O)[C@@H]1C	> 100	> 100	> 100	
COC(C)(C)CCCCCC[C@H]1OC(=O)CNC(=O)[C@H]([C@H](C)O)NC(=O)[C@H](CN)NC(=O)[C@H](C2CCCCC2)NC(=O)[C@H](CC(C)C)N(C)C(=O)[C@@H]1C	> 100	2.2 (≈ 1.66 µg/mL)	0.048 (≈ 0.0361 µg/mL)	2.8
CCCCCC[C@H]1OC(=O)CNC(=O)[C@H]([C@H](C)O)NC(=O)[C@H](CN)NC(=O)[C@H](Cc2ccccc2)NC(=O)[C@H](CC(C)C)N(C)C(=O)[C@@H]1C	> 100	50 (≈ 34.4 µg/mL)	0.8 (≈ 0.551 µg/mL)	
CCCCCC[C@H]1OC(=O)CNC(=O)[C@H]([C@H](C)O)NC(=O)[C@H](CN)NC(=O)[C@H](C2CCCCCC2)NC(=O)[C@H](CC(C)C)N(C)C(=O)[C@@H]1C	50 (≈ 34.7 µg/mL)	1.1 (≈ 0.764 µg/mL)	0.014 (≈ 0.00973 µg/mL)	3.4
CCCCCC[C@H]1OC[C@@H](C)NC(=O)[C@H](CNCCCN)NC(=O)[C@H](CN)NC(=O)[C@H](C2CCCCCC2)NC(=O)[C@H](CCC)N(C)C(=O)[C@@H]1C	50 (≈ 36.2 µg/mL)	3.1 (≈ 2.24 µg/mL)	0.28 (≈ 0.202 µg/mL)	1.1
CCC[C@H]1C(=O)N[C@@H](C2CCCCCC2)C(=O)N[C@@H](CN)C(=O)N[C@@H]([C@H](C)O)C(=O)NCC(=O)O[C@H](C[C@@H]2CC[C@@H]3CC[C@H]2C3)[C@@H](C)C(=O)N1C	25 (≈ 18 µg/mL)	0.4 (≈ 0.288 µg/mL)	0.009 (≈ 0.00647 µg/mL)	3.1
CCCCCCCCCC[C@H]1OC(=O)CNC(=O)[C@H]([C@H](C)O)NC(=O)[C@H](CNC(=N)N)NC(=O)[C@H]([C@@H](C)CC)NC(=O)[C@H](CC(C)C)N(C)C(=O)[C@@H]1C	13 (≈ 9.79 µg/mL)	50 (≈ 37.6 µg/mL)	1.6 (≈ 1.2 µg/mL)	
CC[C@@H](C)[C@@H]1NC(=O)[C@H](CC(C)C)N(C)C(=O)[C@H](C)[C@@H](CCCCC(C)(C)C)OC(=O)CNC(=O)[C@H]([C@H](C)O)NC(=O)[C@H](CN)NC1=O	100 (≈ 68.3 µg/mL)	3.1 (≈ 2.12 µg/mL)	0.035 (≈ 0.0239 µg/mL)	3
CCCCCC[C@H]1OC(=O)CNC(=O)[C@H]([C@H](C)O)NC(=O)[C@H](CN)NC(=O)[C@H](C2CCCCC2)NC(=O)[C@H](CCC)N(C)C(=O)[C@@H]1C	> 100	3.5 (≈ 2.33 µg/mL)	0.049 (≈ 0.0327 µg/mL)	
CCCCCCCCCC[C@H]1OC(=O)CNC(=O)[C@H]([C@H](C)O)NC(=O)[C@H](CCN)NC(=O)[C@H]([C@@H](C)CC)NC(=O)[C@H](CC(C)C)N(C)C(=O)[C@@H]1C	13 (≈ 9.42 µg/mL)	25 (≈ 18.1 µg/mL)	0.39 (≈ 0.283 µg/mL)	
CCCCCC[C@H]1OC(=O)CNC(=O)[C@H]([C@H](C)O)NC(=O)[C@H](CN)NC(=O)[C@H](CC(C)C)NC(=O)[C@H](CC(C)C)N(C)C(=O)[C@@H]1C	> 100	25 (≈ 16.4 µg/mL)	0.4 (≈ 0.262 µg/mL)	
CCCC(C)(C)CC[C@H]1OC(=O)CNC(=O)[C@H]([C@H](C)O)NC(=O)[C@H](CN)NC(=O)[C@H]([C@H](C)CC)NC(=O)[C@H](CC(C)C)N(C)C(=O)[C@@H]1C	100 (≈ 68.3 µg/mL)	3.1 (≈ 2.12 µg/mL)	0.034 (≈ 0.0232 µg/mL)	3.2
CCCCCC[C@H]1OC(=O)CNC(=O)[C@H]([C@H](C)O)NC(=O)[C@H](CN)NC(=O)[C@H]([C@H](C)CC)NC(=O)[C@H](CC(C)C)N(C)C(=O)[C@@H]1C	> 100	8.6 (≈ 5.63 µg/mL)	0.053 (≈ 0.0347 µg/mL)	

Source: ChEMBL document CHEMBL4665734, “Optimization of globomycin analogs as novel gram-negative antibiotics” (Bioorg Med Chem Lett, 2020)
